Here are results for 15 molecules from PubChem BioAssay.

Activity calls are given as the source filed them.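 The calls were made as follows, unless noted: active = viability at or under a set limit in both replicates, limit being median viability minus 3 SD (cut at about 48% in these data, passing the limit was not always enough); inconclusive = at or under the limit in just one replicate; inactive = at or above the limit in both replicates.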

Test [1] in a line: Her2 expression decrease, cell viability multiplex – SKBR3 breast tumor cells, AlphaScreen, ATP viability, primary screen (AID 461;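 active = Her2 level under about 52% in both replicate screens, with viability over 70% of control, limit read from the data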;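 as to Her2 level: lower value means less Her2 protein in the cells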;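 as to viability: percent of carrier control wells set as 100% viability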). Particulars: SKBR3 Her2 protein level, 18-24 h, measured here: SKBR3 viability, ATP luminescence, at 10 µM.
Test [2] has as its target Receptor tyrosine-protein kinase erbB-2 (Homo sapiens) (UniProt P04626). The description is as above. Particulars: 18-24 h, at 10 µM, stronger effect = lower value.
Test [3] can be described thus: reduced viability of SK-BR-3 breast cancer cells – cell-based, 24 h, human, pilot screen (AID 572;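 active = viability at or below 10% of carrier control in both of two separate runs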;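 also: compound exposure lasted between 18 and 24 h rather than exactly 24 h; 100% = carrier-treated control wells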). Particulars: SK-BR-3 viability, CellTiter-Glo luminescence, at 10 µM, stronger effect = lower value.
Test [4] in a line: HUVEC growth inhibition – cell-based, human, primary screen (AID 575;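 active = viability at or below 30% in both replicate assays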;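 also: 100% = median of untreated cell wells with 0.1% DMSO on each plate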). Particulars: HUVEC proliferation, CellTiter-Glo luminescence, 72 h; at 10 µM; stronger effect = lower value. In short, it runs like this:
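Test system: primary human umbilical vein endothelial cells; medium: endothelial basal medium with 2% FBS plus growth supplements; dosing: 10 µM compound only; times: 72 h treatment at 37 °C; signal: CTG luminescence; read-out: % viability relative to median vehicle-well signal on each plate; control set: vehicle and MePR control wells; plate: 384-well, collagen-coated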
On the technique in general: ATP-based viability assays read luminescence as a measure of living cells.

A short description of test [5]: H69AR cell proliferation blockers – human, duplicate replicates, primary screen (AID 580).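 Also: 100% = mean luminescence of untreated wells and 0% = no signal.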 Particulars: H69AR lung tumor cells viability, ATP luminescence, 72 h; at 10 µM; stronger effect = lower value.
The nature of test [6]: MRP1 drug-resistance reversers in H69AR cells – cell-based, doxorubicin co-treatment, pilot screen (AID 601;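 active = viability loss from added drug above about 55%, and viability with drug at most 40%, in both replicates, limit read from the data, passing the limit was not always enough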). Particulars: CellTiter-Glo, 72 h, at 10 µM; for differential viability (reversal): stronger effect = higher value.
A short description of test [7]: yeast transport mutant growth inhibition pilot in 384-well plates, post-Golgi transport modulator project (AID 636; in the data active = inhibition above about 31%). Particulars: absorbance 615 nm, about 18 h, stronger effect = higher value.
A short description of test [8]: growth suppression of yeast trafficking mutant, preliminary HTS, modulators of trafficking downstream of Golgi apparatus project, 1536-format plate, OD 615 nm (AID 637; in the data active = inhibition above about 30%). The following applies: yeast transport mutant growth, absorbance 615 nm, 18 h; stronger effect = higher value.
Setting [9] is: H69AR cells + 2 uM doxorubicin, measured here: viability with 2 uM doxorubicin, stronger effect = lower value.
The mark [10] stands for this setting: H69AR cells, compound alone cytotoxicity.

Chain of Receptor tyrosine-protein kinase erbB-2 (Homo sapiens) (P04626 whole entry, looked up): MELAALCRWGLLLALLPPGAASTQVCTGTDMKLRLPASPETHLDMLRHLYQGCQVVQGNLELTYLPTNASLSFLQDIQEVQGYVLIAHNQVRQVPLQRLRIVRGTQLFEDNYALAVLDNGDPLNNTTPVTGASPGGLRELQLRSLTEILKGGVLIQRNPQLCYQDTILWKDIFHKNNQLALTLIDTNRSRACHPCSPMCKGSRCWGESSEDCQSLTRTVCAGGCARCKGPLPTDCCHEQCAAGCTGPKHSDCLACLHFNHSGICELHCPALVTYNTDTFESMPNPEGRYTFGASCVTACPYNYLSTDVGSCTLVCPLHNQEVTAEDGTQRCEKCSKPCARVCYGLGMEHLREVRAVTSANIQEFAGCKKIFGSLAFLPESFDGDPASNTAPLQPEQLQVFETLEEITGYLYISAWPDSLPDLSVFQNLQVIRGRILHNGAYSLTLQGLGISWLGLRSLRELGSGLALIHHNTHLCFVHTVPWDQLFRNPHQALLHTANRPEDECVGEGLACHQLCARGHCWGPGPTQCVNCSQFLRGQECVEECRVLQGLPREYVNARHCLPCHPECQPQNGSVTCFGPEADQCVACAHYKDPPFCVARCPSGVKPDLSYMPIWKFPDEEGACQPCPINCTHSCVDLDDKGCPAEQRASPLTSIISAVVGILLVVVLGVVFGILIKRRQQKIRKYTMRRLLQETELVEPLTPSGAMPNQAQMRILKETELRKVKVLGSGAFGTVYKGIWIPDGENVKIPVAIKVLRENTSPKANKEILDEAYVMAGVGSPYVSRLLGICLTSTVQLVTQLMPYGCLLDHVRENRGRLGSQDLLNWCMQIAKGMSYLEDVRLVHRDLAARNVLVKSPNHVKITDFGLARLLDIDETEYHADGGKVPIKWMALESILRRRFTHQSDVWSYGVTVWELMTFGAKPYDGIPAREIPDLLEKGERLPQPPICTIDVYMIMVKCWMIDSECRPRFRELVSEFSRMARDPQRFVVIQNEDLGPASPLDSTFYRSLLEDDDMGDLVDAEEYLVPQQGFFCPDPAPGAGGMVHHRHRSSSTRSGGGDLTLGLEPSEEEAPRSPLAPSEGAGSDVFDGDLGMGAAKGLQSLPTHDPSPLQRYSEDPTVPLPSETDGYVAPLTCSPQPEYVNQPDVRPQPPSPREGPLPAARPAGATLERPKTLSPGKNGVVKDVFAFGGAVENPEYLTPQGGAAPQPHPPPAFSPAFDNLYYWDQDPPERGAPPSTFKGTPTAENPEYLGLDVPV

As usually defined, the viability is a read-out of living cells in per cent, often relative to untreated cells. Usually inhibition stands for the relative decrease from the control value, in per cent. `CC(=O)NCc1cccc(CNC(C)=O)n1`: the viability in test [1] was 84.5%; in test [3], 84.5% (inactive); in test [4], 88.4% (inactive); in test [5], 98% (inactive); in test [6] (setting [9]) it was 90.1%; in test [6] (setting [10]), 98%. In addition, the Her2 level in test [2] is 82.5% (inactive). Also, the differential viability (reversal) in test [6] (H69AR cells + 2 uM doxorubicin) was 7.96% (inactive). Besides, the inhibition in test [7] is -6.8% (inactive); in test [8] it was -6.67% (inactive).
For the molecule `CCC(=O)N1CCc2cc(S(=O)(=O)CCC(=O)Nc3nc(C)cs3)ccc21`, the viability in test [1] is 106%; in test [3], 106% (inactive); in test [4], 90.5% (inactive); in test [5] it was 74.4% (inactive); in test [6] (setting [9]), 66.8%; in test [6] (setting [10]) it was 74.4%. For the same molecule, the Her2 level in test [2] was 85% (inactive). Also, the differential viability (reversal) in test [6] (H69AR cells + 2 uM doxorubicin) is 7.69% (inactive). Further, the values for the inhibition in test [7] and in test [8] were -4.8% (inactive) and -5.9% (inactive), respectively.
`CC1Cc2ccccc2N1C(=O)COC(=O)Cn1nnc(-c2ccccc2)n1` (stereo not given): the viability is 110% in test [1]; 110% (inactive) in test [3]; 88.5% (inactive) in test [4]; 81% (inactive) in test [5]; 73.6% in test [6] (setting [9]); 81% in test [6] (setting [10]). In addition, the Her2 level in test [2] is 92.5% (inactive). The differential viability (reversal) in test [6] (H69AR cells + 2 uM doxorubicin) was 7.38% (inactive). Also, the inhibition was -5.27% (inactive) in test [7] and 3.65% (inactive) in test [8].
In the case of `CN(C1CCCCC1)S(=O)(=O)c1ccc(S(=O)(=O)N2CCCC2)cc1`, the viability in test [1] was 84.5%; in test [3], 84.5% (inactive); in test [4], 78.3% (inactive); in test [5], 78.5% (inactive); in test [6] (setting [9]) it was 97.7%; in test [6] (setting [10]) it was 78.5%. Moreover, the Her2 level in test [2] is 92% (inactive). Also, in test [6] (H69AR cells + 2 uM doxorubicin), the differential viability (reversal) is -19.2% (inactive). In addition, the inhibition in test [7] was -0.13% (inactive); in test [8] it was -4.92% (inactive).
As to `CC(C)COC(=O)C(C#N)c1nc2ccccc2nc1N1CCN(Cc2ccccc2)CC1` (stereo not given), the viability in test [1] is 76%; in test [3], 76% (inactive); in test [4] it was 64.7% (inactive); in test [5] it was 74.7% (inactive); in test [6] (setting [9]), 80.6%; in test [6] (setting [10]), 74.7%. Besides, the Her2 level in test [2] is 85.5% (inactive). In addition, the differential viability (reversal) in test [6] (H69AR cells + 2 uM doxorubicin) is -5.91% (inactive). The inhibition in test [7] is -4.53% (inactive); in test [8], 14.3% (inactive).
Consider `CCOC(=O)N1CCN(Cc2ccccc2F)CC1`, for which the viability in test [1] is 102%; in test [3], 102% (inactive); in test [4] it was 98.1% (inactive); in test [5], 85% (inactive); in test [6] (setting [9]) it was 87.2%; in test [6] (setting [10]) it was 85%. The Her2 level in test [2] is 81% (inactive). Further, the differential viability (reversal) in test [6] (H69AR cells + 2 uM doxorubicin) is -2.15% (inactive). Besides, the figures for the inhibition in test [7] and in test [8] were -7.33% (inactive) and 2.3% (inactive), respectively.
Take `CC1CN(CC(O)COc2ccc(C(C)C)cc2)CC(C)O1` (stereo not given): the viability was 93% in test [1]; 93% (inactive) in test [3]; 94.9% (inactive) in test [4]; 76.2% (inactive) in test [5]; 72.4% in test [6] (setting [9]); 76.2% in test [6] (setting [10]). In test [2], the Her2 level was 94.5% (inactive). Besides, the differential viability (reversal) in test [6] (H69AR cells + 2 uM doxorubicin) was 3.78% (inactive). For the same molecule, the inhibition is 18.6% (inactive) in test [7] and 6% (inactive) in test [8].
As for `COc1ccc(C2C=C(c3ccccc3)Nc3ncnn32)cc1` (stereo not given), the viability is 92.5% in test [1]; 92.5% (inactive) in test [3]; 110% (inactive) in test [4]; 101% (inactive) in test [5]; 100% in test [6] (setting [9]); 101% in test [6] (setting [10]). In addition, the Her2 level in test [2] was 94.5% (inactive). Also, the differential viability (reversal) in test [6] (H69AR cells + 2 uM doxorubicin) was 1.29% (inactive). Further, the figures for the inhibition in test [7] and in test [8] were -3.65% (inactive) and 3.65% (inactive), respectively.
Take `O=C(Cn1c(NCCO)nc2ccccc21)c1ccccc1`: the viability in test [1] is 100%; in test [3], 100% (inactive); in test [4], 99.6% (inactive); in test [5], 104% (inactive); in test [6] (setting [9]), 101%; in test [6] (setting [10]), 104%. In test [2], the Her2 level is 100% (inactive). Moreover, in test [6] (H69AR cells + 2 uM doxorubicin), the differential viability (reversal) was 3.85% (inactive). For the same molecule, the inhibition is -2.16% (inactive) in test [7] and 2.7% (inactive) in test [8].
For `Cc1nnc(SC(=O)N2c3ccccc3Sc3ccccc32)s1`, the viability is 114% in test [1]; 114% (inactive) in test [3]; 13.2% (active) in test [4]; 1.79% (active) in test [5]; 1.69% in test [6] (setting [9]); 1.79% in test [6] (setting [10]). Also, the Her2 level in test [2] was 6.5% (active). The differential viability (reversal) in test [6] (H69AR cells + 2 uM doxorubicin) is 0.105% (inactive). Further, the values for the inhibition in test [7] and in test [8] were 54% (active) and 8.67% (inactive), respectively.
As to `O=S(=O)(c1ccc(OCC(O)CN2CCc3ccccc3C2)cc1)N1CCOCC1` (stereo not given), the viability was 89% in test [1]; 89% (inactive) in test [3]; 98.2% (inactive) in test [4]; 87.6% (inactive) in test [5]; 84.6% in test [6] (setting [9]); 87.6% in test [6] (setting [10]). In test [2], the Her2 level is 83.5% (inactive). The differential viability (reversal) in test [6] (H69AR cells + 2 uM doxorubicin) is 2.98% (inactive). The figures for the inhibition in test [7] and in test [8] were -1.71% (inactive) and -2.73% (inactive), respectively.
Take `CC(NC(=O)c1ccco1)c1ccc2c(c1)OCCO2` (stereo not given): the viability is 116% in test [1]; 116% (inactive) in test [3]; 90.7% (inactive) in test [4]; 96.3% (inactive) in test [5]; 87.1% in test [6] (setting [9]); 96.3% in test [6] (setting [10]). The Her2 level in test [2] is 95.5% (inactive). For the same molecule, the differential viability (reversal) in test [6] (H69AR cells + 2 uM doxorubicin) is 9.19% (inactive). In addition, the inhibition in test [7] is -5.73% (inactive); in test [8], -1.43% (inactive).
Consider `CCOC(=O)C1CCN(Cc2ccc(C(=O)OC)cc2)CC1`, for which the viability in test [1] was 93.5%; in test [3] it was 93.5% (inactive); in test [4], 87% (inactive); in test [5] it was 87.4% (inactive); in test [6] (setting [9]), 83.2%; in test [6] (setting [10]) it was 87.4%. In test [2], the Her2 level was 106% (inactive). Besides, the differential viability (reversal) in test [6] (H69AR cells + 2 uM doxorubicin) is 4.25% (inactive). In addition, the inhibition is -4.08% (inactive) in test [7] and -1.8% (inactive) in test [8].
As to `CCOc1ccc2c(c1)n(CO)c(=S)n2CO`, the viability is 107% in test [1]; 107% (inactive) in test [3]; 83.6% (inactive) in test [4]; 89.6% (inactive) in test [5]; 87.5% in test [6] (setting [9]); 89.6% in test [6] (setting [10]). Besides, the Her2 level in test [2] was 74% (inactive). In test [6] (H69AR cells + 2 uM doxorubicin), the differential viability (reversal) is 2.06% (inactive). Further, the inhibition was -2.53% (inactive) in test [7] and 0.81% (inactive) in test [8].
Regarding `Cc1cc(Nc2ccccc2F)n2ncnc2n1`, the viability in test [1] is 101%; in test [3], 101% (inactive); in test [4], 99% (inactive); in test [5], 97.1% (inactive); in test [6] (setting [9]), 88.3%; in test [6] (setting [10]), 97.1%. Further, the Her2 level in test [2] was 97.5% (inactive). Moreover, in test [6] (H69AR cells + 2 uM doxorubicin), the differential viability (reversal) is 8.83% (inactive). Moreover, the inhibition in test [7] was -0.67% (inactive); in test [8], 0.16% (inactive).
